Experiments:
H3K27me3 [1] = conditions: mutant EZH2-bearing lymphoma cells; cited from earlier work
MDA-MB-231 cells = assay: Number of analyzed nuclei; type: cell-based; conditions: MDA-MB-231, 3 days, maximal effect, concentration not given
How it was run: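 Proliferation was read from the same 3-day high-content assay in 384-well plates at 37 °C, 5% CO2. Nuclei were counted in the Hoechst (4 µg/mL) DNA channel. Segmentation used a gray-level threshold and minimum/maximum nuclear diameter set on DMSO-treated controls, which excluded debris. Total nuclei per well served as cell number and were expressed as % of DMSO control, in triplicate.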

H3K27me3 [2] = assay: H3K27me3 HCA assay, MDA-MB-231 cells, 384-well format; type: cell-based; conditions: MDA-MB-231, 3 days
How it was run: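 MDA-MB-231 cells were plated in 384-well plates 24 h before compound, diluted in medium from a 10 mM DMSO stock (final DMSO ≤0.6%). Treatment was 3 µM over a time course or a concentration series for 3 days, at 37 °C, 5% CO2. H3K27me3 immunofluorescence used PFA fixation and Triton permeabilization, primary antibody 16 h at 4 °C, plus Hoechst. Confocal imaging averaged about 1500–2000 nuclei; triplicates, % of DMSO control.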

SMILES | time at which loss of H3K27me3 was apparent (H3K27me3 [1]) [h] | time required for full effects on H3K27me3 (H3K27me3 [1]) | cell number, % of DMSO control (MDA-MB-231 cells) [%] | global H3K27me3 level at maximum reduction, % of DMSO control (H3K27me3 [2]) [%]
Cc1cc(C)c(CNC(=O)c2cc(-c3ccc(CN4CCOCC4)cc3)cc3c2cnn3C2CCCC2)c(=O)[nH]1 [EPZ005687] | 24 | up to 5 days |  | 
Nc1nccc2c1ncn2C1C=C(CO)C(O)C1O (stereo not shown) [DZNep, 3-deazaneplanocin A] |  |  | 45 | 65

Source: article PMC4361481 (Journal of Biomolecular Screening, 2015)
